Measured values taken from ChEMBL document CHEMBL1127734, “Selective ligands for rat A3 adenosine receptors: structure-activity relationships of 1,3-dialkylxanthine 7-riboside derivatives” (J Med Chem, 1994).

Columns and labels:
[1] = molecular target: Adenosine receptors; A1 & A3 (Rattus norvegicus) (UniProt P25099+P28647); experiment: Selectivity ratio (Ki's)for A1 and A3 receptors in rat brain; format: tissue-based
Outline: (§1)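 Ratio of Ki values from rat A1 (cortical, [3H]PIA) or A2a (striatal, [3H]CGS 21680) binding over Ki from rat A3 binding ([125I]AB-MECA, CHO membranes). Where one value is only a percent displacement, a conservative boundary estimate of the ratio is given.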

Adenosine receptor A2a = Adenosine receptor A2a (Rattus norvegicus, UniProt P30543); experiment: Displacement of specific [3H]- CGS-21680 in rat striatal membranes A2a receptor; format: cell membranes, Membrane
Chain of Adenosine receptor A2a (P30543 whole entry): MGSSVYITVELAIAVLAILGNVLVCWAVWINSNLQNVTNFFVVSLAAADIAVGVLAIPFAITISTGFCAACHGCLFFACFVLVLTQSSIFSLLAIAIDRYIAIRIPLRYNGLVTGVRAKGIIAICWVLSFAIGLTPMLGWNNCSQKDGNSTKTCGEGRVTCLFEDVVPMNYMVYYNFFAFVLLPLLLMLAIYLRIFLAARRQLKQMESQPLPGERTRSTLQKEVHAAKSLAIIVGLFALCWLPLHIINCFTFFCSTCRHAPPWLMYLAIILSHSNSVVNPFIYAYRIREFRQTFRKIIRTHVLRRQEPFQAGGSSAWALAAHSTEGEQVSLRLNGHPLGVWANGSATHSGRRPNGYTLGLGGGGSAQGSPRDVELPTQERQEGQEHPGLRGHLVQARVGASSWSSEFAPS
Outline: (§2)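 Rat striatal membranes; [3H]CGS 21680 binding at A2a receptors. Adenosine deaminase (3 units/mL) present during membrane preparation, which includes a 30 °C, 30 min incubation, and during radioligand incubation.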

Adenosine receptor A3 = molecular target: T1, Adenosine receptor A3 (Rattus norvegicus, UniProt P28647); experiment: Displacement of specific [125]AB-MECA binding in membranes of CHO cells stably transfected with the rat A3-cDNA; format: cell membranes
T1 sequence (P28647 whole entry): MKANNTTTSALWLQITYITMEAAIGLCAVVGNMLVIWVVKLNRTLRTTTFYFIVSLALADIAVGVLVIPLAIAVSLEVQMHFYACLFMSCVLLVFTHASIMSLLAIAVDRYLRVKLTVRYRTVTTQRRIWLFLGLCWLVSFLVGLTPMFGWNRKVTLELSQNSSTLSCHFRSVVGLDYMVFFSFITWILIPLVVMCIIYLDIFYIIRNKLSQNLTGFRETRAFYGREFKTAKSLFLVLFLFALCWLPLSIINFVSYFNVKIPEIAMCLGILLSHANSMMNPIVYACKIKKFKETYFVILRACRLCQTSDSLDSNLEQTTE

Adenosine receptor A1 = molecular target: T2, Adenosine receptor A1 (Rattus norvegicus, UniProt P25099); experiment: Tested for the displacement of specific [3H]PIA in rat brain membranes of A1 receptor; format: cell membranes
T2 sequence (P25099 whole entry): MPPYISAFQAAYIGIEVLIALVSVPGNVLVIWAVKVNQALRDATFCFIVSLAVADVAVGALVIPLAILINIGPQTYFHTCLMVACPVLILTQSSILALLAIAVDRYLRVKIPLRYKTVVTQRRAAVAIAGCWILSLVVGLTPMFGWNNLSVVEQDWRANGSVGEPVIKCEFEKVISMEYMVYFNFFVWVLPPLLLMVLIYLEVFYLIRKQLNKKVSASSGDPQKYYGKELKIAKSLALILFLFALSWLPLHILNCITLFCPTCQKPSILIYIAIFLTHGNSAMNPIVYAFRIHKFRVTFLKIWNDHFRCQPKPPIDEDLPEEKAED

[2] = molecular target: Adenosine receptor A2a and A3 (Rattus norvegicus) (UniProt P30543+P28647); experiment: Selectivity for A2a and A3 receptors in rat brain as ratio of Ki; format: tissue-based; outline: as §1
Chain of Adenosine receptor A2a and A3 (Rattus norvegicus) (P30543 whole entry, looked up, one chain of several): as the sequence (P30543 whole entry) above

[3] = molecular target: Adenosine receptor A2a (Rattus norvegicus) (UniProt P30543); experiment: Displacement of [3H]CGS-21680 from A2a receptor of rat striatal membrane at 10e-5 M; outline: as §2
Chain of Adenosine receptor A2a (Rattus norvegicus) (P30543 whole entry): as the sequence (P30543 whole entry) above

[4] = molecular target: T3, Adenosine receptor A1 (Rattus norvegicus) (UniProt P25099); experiment: Percent displacement of [3H]PIA from A1 receptor of rat brain membrane at 10e-4 M
T3 sequence (whole entry): T2 sequence (P25099 whole entry)
Outline: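 A1 receptor binding in rat cortical membranes with [3H]-(R)-PIA. Adenosine deaminase (3 units/mL) present during membrane preparation, which includes a 30 °C, 30 min incubation, and during radioligand incubation. Result given as displacement of specific binding, as Ki or as percent displacement at the stated concentration.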

[5] = molecular target: Adenosine receptor A2a (Rattus norvegicus) (UniProt P30543); experiment: Displacement of specific [3H]- CGS-21680 in rat striatal membranes A2a receptor at 10e-4 M concentration; format: cell membranes; details: Membrane
[6] = molecular target: Adenosine receptor A2a (Rattus norvegicus) (UniProt P30543); experiment: Displacement of [3H]- CGS-21680 from A2a receptor of rat striatal membrane at 3*10e-4 M; outline: as §2
[7] = molecular target: Adenosine receptor A2a (Rattus norvegicus) (UniProt P30543); experiment: Displacement of [3H]CGS-21680 from A2a receptor of rat striatal membrane at 10e-4 M; outline: as §2

| Structure (SMILES) | Selectivity ratio [1] | Ki (Adenosine receptor A2a) [µM] | Ki (Adenosine receptor A3) [µM] | Ki (Adenosine receptor A1) [µM] | Selectivity ratio [2] | inhibition [3] [%] | inhibition [4] [%] | inhibition [5] [%] | inhibition [6] [%] | inhibition [7] [%] |
| --- | --- | --- | --- | --- | --- | --- | --- | --- | --- | --- |
| CCCCn1c(=O)c2c(ncn2C2O[C@H](C(=O)N(C)C)[C@@H](O)[C@H]2O)n(CCCC)c1=O (some centres not stated) | 0.04 | 53.5 | 228 | 9.1 | 0.23 |  |  |  |  |  |
| CCCCCCn1c(=O)c2c(ncn2C2O[C@H](CO)[C@@H](O)[C@H]2O)n(CCCCCC)c1=O (some centres not stated) | 0.23 |  | 43 | 9.75 |  | 7.8 |  |  |  |  |
| CCCCn1c(=O)c2c(ncn2C2O[C@H](CO)[C@@H](O)[C@H]2O)n(Cc2ccccc2)c1=O (some centres not stated) | 0.17 | 8.67 | 12.9 | 2.19 | 0.67 |  |  |  |  |  |
| CCCCn1c(=O)c2c(ncn2C2O[C@H](CO)[C@@H](O)[C@H]2O)n(CCCC)c1=O (some centres not stated) | 0.69 | 19.5 | 6.03 | 4.19 | 3.2 |  |  |  |  |  |
| CCCCn1c(=O)c2c(ncn2C2O[C@H](CO)[C@@H](O)[C@H]2O)n(CCCC)c1=S (some centres not stated) | 1.6 | 4.25 | 1.4 | 2.25 | 3 |  |  |  |  |  |
| COc1nc2c(c(=O)n(C)c(=O)n2C)n1C1O[C@H](CO)[C@@H](O)[C@H]1O (some centres not stated) | > 1 |  | 0.074 |  | > 1 |  | 21 | 4 |  |  |
| CCCCCn1c(=O)c2c(ncn2C2O[C@H](C(=O)NC)[C@@H](O)[C@H]2O)n(CCCCC)c1=O (some centres not stated) | 4.3 |  | 2.63 |  | > 1 |  |  | 2 |  |  |
| CCCCn1c(=O)c2c(ncn2C2O[C@H](C(=O)NCC)[C@@H](O)[C@H]2O)n(CCCC)c1=O (some centres not stated) | 10 | 38.1 | 0.602 | 6.21 | 63 |  |  |  |  |  |
| CCCCn1c(=O)c2c(ncn2C2O[C@H](C(=O)OC)[C@@H](O)[C@H]2O)n(CCCC)c1=O (some centres not stated) | 1.2 |  | 3.23 | 3.72 | > 1 |  |  |  | 0 |  |
| Cn1c(=O)c2c(ncn2C2O[C@H](CO)[C@@H](O)[C@H]2O)n(C)c1=O (some centres not stated) | 0.3 |  | 89.4 | 27 | > 1 |  |  |  |  | 2 |
| CCCCCn1c(=O)c2c(ncn2C2O[C@H](CO)[C@@H](O)[C@H]2O)n(CCCCC)c1=O (some centres not stated) | 1.8 | 47.3 | 4.81 | 8.79 | 9.8 |  |  |  |  |  |
| CCCn1c(=O)c2c(ncn2C2O[C@H](CO)[C@@H](O)[C@H]2O)n(CCC)c1=O (some centres not stated) | 0.2 |  | 81.2 | 15.9 | > 1 |  |  | 32 |  |  |
| CCCCCCn1c(=O)c2c(ncn2C2O[C@H](C(=O)NC)[C@@H](O)[C@H]2O)n(CCCCCC)c1=O (some centres not stated) | 3 |  | 10.3 | 30.8 | > 10 |  |  | 0 |  |  |
| CCCCn1c(=O)c2c(ncn2C2O[C@H](C(N)=O)[C@@H](O)[C@H]2O)n(CCCC)c1=O (some centres not stated) | 0.2 | 54.9 | 15.3 |  | 3.6 |  |  |  |  |  |
